According to the array DNA melting data of Ke et al. (doi:10.1101/2024.01.08.574731):

Legend:
[1] = folding enthalpy; higher = less favourable; fluorescence melt of hairpins on a sequencing array, two-state fit; conditions: sodium 0.088 M
Method in brief: (§1)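 Cy3 fluorescence of library hairpins on a sequenced MiSeq flow cell, with annealed Cy3 and quencher oligos, was imaged in 50 mM Na-HEPES pH 8.0, 25 mM NaCl in 2.5 °C steps up to 60 °C. Signals were normalised to pre-quench Cy3 and to control variants. Melting temperature and folding enthalpy came from bootstrapped two-state fits, inverse-variance combined over four replicates. Fitted temperatures were raised by 9.35 °C to match UV melts.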

[2] = melting temperature; fluorescence melt of hairpins on a sequencing array, two-state fit, raised by 9.35 °C to match UV melts; conditions: sodium 0.088 M
Method in brief: as §1

Sequence | folding enthalpy [1] | Tm [2]
GTGCTCGAAAGAGGACAC ((((((....)))..))) | -65.4 kJ/mol | 49.8 °C
GTGCTCGAAAGAGGTCAC ((((((....)))..))) | -66.3 kJ/mol | 35.5 °C
GTGCTCGAAAGAGTGCAC ((((((....)))..))) | -100 kJ/mol | 48.7 °C
GTGCTCGGAAACGAGCGC (.(((((....))))).) | -81.3 kJ/mol | 64.5 °C
GTGCTCTCGAAAGAGCAC (((..(((....)))))) | -168 kJ/mol | 62.6 °C
GTGCTGGGAAACCAACAC (((.(((....))).))) | -154 kJ/mol | 44 °C
GTGCTGGGAAACCAGTAC ((.((((....)))).)) | -166 kJ/mol | 51.7 °C
GTGCTTACGAAAGTACAC (((..(((....)))))) | -39.5 kJ/mol | 34 °C
GTGCTTGGAAACAAGTAC ((.((((....)))).)) | -135 kJ/mol | 49.2 °C
GTGGAAACGAAAGTTCAC (((..(((....)))))) | -81.7 kJ/mol | 33.7 °C
GTGGAACGAAAGTTGCAC (((.(((....))).))) | -168 kJ/mol | 56.5 °C
GTGGAAGCGAAAGCTCAC (((..(((....)))))) | -78.6 kJ/mol | 44.3 °C
GTGGAAGGAAACTTCTAC ((.((((....)))).)) | -116 kJ/mol | 39.3 °C
GTGGACGAAAGTCACCAC ((((((....)))..))) | -68.8 kJ/mol | 38 °C
GTGGACGAAAGTCCCCAC ((((((....)))..))) | -33.7 kJ/mol | 37.2 °C
GTGGACGAAAGTCGCAC ((((((....))).))) | -64.7 kJ/mol | 50.4 °C
GTGGACGAAAGTCTGCAC ((((((....)))..))) | -65.9 kJ/mol | 40.6 °C
GTGGACGGAAACACCCAC ((((..(....)..)))) | -51.1 kJ/mol | 30.4 °C
GTGGAGCCGAAAGGCCAC (((..(((....)))))) | -57.2 kJ/mol | 50.5 °C
GTGGCACCGAAAGGTCAC (((..(((....)))))) | -62.2 kJ/mol | 42.6 °C
GTGGCAGGAAACTGTCAC (((.(((....))).))) | -171 kJ/mol | 54.3 °C
GTGGCCGAAAGGCAGCAC ((((((....)))..))) | -59.2 kJ/mol | 46.3 °C
GTGGCCTCGAAAGAGCAC (((..(((....)))))) | -61.6 kJ/mol | 37.4 °C

Sequence | folding enthalpy [1] | Tm [2]
GTGGCGGGAAACCGCTAC ((.((((....)))).)) | -80.6 kJ/mol | 58.3 °C
GTGGCTCCGAAAGGACAC (((..(((....)))))) | -61.1 kJ/mol | 47.8 °C
GTGGCTGCGAAAGCACAC (((..(((....)))))) | -48.3 kJ/mol | 47.8 °C
GTGGGAACGAAAGTTCAC (((..(((....)))))) | -144 kJ/mol | 54.9 °C
GTGGGAGGAAACTCCTAC ((.((((....)))).)) | -105 kJ/mol | 46.8 °C
GTGGGAGGAAACTCCTGC (..((((....))))..) | -73 kJ/mol | 37.8 °C
GTGGGAGGAAACTTCCAC ((((.((....)).)))) | -172 kJ/mol | 49.2 °C
GTGGGCGAAAGCCCGCAC ((((((....)))..))) | -42.5 kJ/mol | 58.6 °C
GTGGGCGAAAGCCGCAC ((((((....))).))) | -57.8 kJ/mol | 55.4 °C
GTGGGCGGAAACGCCTAC ((.((((....)))).)) | -68.2 kJ/mol | 56.5 °C
GTGGGCGGAAACGCTCAC (((.(((....))).))) | -143 kJ/mol | 59.6 °C
GTGGGCGGAAACGCTCGC (.(.(((....))).).) | -89.1 kJ/mol | 49.9 °C
GTGGGGCGAAAGCCCAC (((.(((....)))))) | -53.5 kJ/mol | 62.6 °C
GTGGGGCGAAAGCCTCAC (((.(((....))).))) | -126 kJ/mol | 67.6 °C
GTGGGGGGAAACCCTCAC (((.(((....))).))) | -127 kJ/mol | 52.6 °C
GTGGGGTCGAAAGACCAC (((..(((....)))))) | -80.4 kJ/mol | 63.1 °C
GTGGTAGAAATACCAC ((((((....)))))) | -151 kJ/mol | 53.6 °C
GTGGTAGGAAACCACCAC (((((.(....).))))) | -94 kJ/mol | 49.4 °C
GTGGTAGGAAACTACCAC (((((((....))))))) | -230 kJ/mol | 61.2 °C
GTGGTAGGAAACTACCGC (.(((((....))))).) | -136 kJ/mol | 52.5 °C
GTGGTAGGAAACTACTAC ((.((((....)))).)) | -135 kJ/mol | 41.8 °C
GTGGTAGGAAACTATCGC (.(.(((....))).).) | -75.6 kJ/mol | 31.1 °C
GTGGTAGGAAACTGCCAC ((((.((....)).)))) | -209 kJ/mol | 54.1 °C

Sequence | folding enthalpy [1] | Tm [2]
GTGGTATCGAAAGATCAC (((..(((....)))))) | -99.5 kJ/mol | 33.3 °C
GTGGTCCCGAAAGGGCAC (((..(((....)))))) | -62 kJ/mol | 42.5 °C
GTGGTCGAAAGACACAC ((((((....))).))) | -111 kJ/mol | 50.3 °C
GTGGTCGAAAGACTCCAC ((((((....)))..))) | -57.4 kJ/mol | 38.9 °C
GTGGTCGGAAACGGCCAC ((((.((....)).)))) | -141 kJ/mol | 63.5 °C
GTGGTGCGAAAGCAACAC (((.(((....))).))) | -121 kJ/mol | 68.9 °C
GTGGTGCGAAAGCACAC (((.(((....)))))) | -48.2 kJ/mol | 53.8 °C
GTGGTGCGAAAGCATCAC (((.(((....))).))) | -127 kJ/mol | 67 °C
GTGGTGGCGAAAGCCCAC (((..(((....)))))) | -61.8 kJ/mol | 53.5 °C
GTGGTGGGAAACCATCGC (.(.(((....))).).) | -104 kJ/mol | 41.6 °C
GTGGTGGGAAACCGCTAC ((.(.((....)).).)) | -80.9 kJ/mol | 46.7 °C
GTGGTGGGAAACTACCAC (((((.(....).))))) | -182 kJ/mol | 52.6 °C
GTGGTTCGAAAGAAGCAC (((.(((....))).))) | -175 kJ/mol | 60.1 °C
GTGGTTGGAAACAGCCAC ((((.((....)).)))) | -184 kJ/mol | 52.4 °C
GTGGTTGGAAACAGTCAC (((..((....))..))) | -81.3 kJ/mol | 31.2 °C
GTGGTTGGAAACGACCAC (((((.(....).))))) | -172 kJ/mol | 54.7 °C
GTGTAACGAAAGTTTCAC (((.(((....))).))) | -95.7 kJ/mol | 44.9 °C
GTGTACGAAAGTAACAC ((((((....))).))) | -126 kJ/mol | 49.5 °C
GTGTACGAAAGTAACCAC ((((((....)))..))) | -62.8 kJ/mol | 32 °C
GTGTACGAAAGTAAGCAC ((((((....)))..))) | -89.2 kJ/mol | 33.4 °C
GTGTACGAAAGTAATCAC ((((((....)))..))) | -76.5 kJ/mol | 30.2 °C
GTGTACGAAAGTATCCAC ((((((....)))..))) | -76.4 kJ/mol | 26.4 °C
GTGTACGGAAACATACAC (((((.(....).))))) | -109 kJ/mol | 36.1 °C

Sequence | folding enthalpy [1] | Tm [2]
GTGTACGGAAACGTATAC ((.((((....)))).)) | -122 kJ/mol | 46.6 °C
GTGTACGGAAACGTATGC (..((((....))))..) | -112 kJ/mol | 39.5 °C
GTGTACGGAAACGTGTAC ((..(((....)))..)) | -85.5 kJ/mol | 35.2 °C
GTGTAGGGAAACCCACAC ((((.((....)).)))) | -103 kJ/mol | 45.8 °C
GTGTATCGAAAGATTCAC (((.(((....))).))) | -154 kJ/mol | 44.7 °C
GTGTATGGAAACATGCAC (((.(((....))).))) | -142 kJ/mol | 48.9 °C
GTGTCACGAAAGTGCAC (((.(((....)))))) | -109 kJ/mol | 53.5 °C
GTGTCACGAAAGTGGCAC (((.(((....))).))) | -155 kJ/mol | 67.3 °C
GTGTCAGAAATGACAC ((((((....)))))) | -150 kJ/mol | 56.4 °C
GTGTCAGCGAAAGCTCAC (((..(((....)))))) | -63.8 kJ/mol | 39 °C
GTGTCCCGAAAGGGCCAC (((.(((....))).))) | -99.4 kJ/mol | 56.4 °C
GTGTCCGAAAGGACCAC ((((((....))).))) | -42.7 kJ/mol | 48.5 °C
GTGTCCGAAAGGAGGCAC ((((((....)))..))) | -86.1 kJ/mol | 39.5 °C
GTGTCCGAAAGGATACAC ((((((....)))..))) | -78.2 kJ/mol | 49 °C
GTGTCCGAAAGGATCAC ((((((....))).))) | -106 kJ/mol | 51 °C
GTGTCCGGAAACGGACGC (.(((((....))))).) | -60.9 kJ/mol | 62.5 °C
GTGTCGGAAACGACAC ((((((....)))))) | -129 kJ/mol | 69.2 °C
GTGTCGGGAAACCGATAC ((.((((....)))).)) | -120 kJ/mol | 52.1 °C
GTGTCGGGAAACCGGCAC (((.(((....))).))) | -189 kJ/mol | 60.8 °C
GTGTCGGGAAACTGACAC (((((.(....).))))) | -174 kJ/mol | 55 °C
GTGTCTCGAAAGAGCAC (((.(((....)))))) | -140 kJ/mol | 52.2 °C
GTGTCTGGAAACAGACAC (((((((....))))))) | -167 kJ/mol | 66.5 °C
